Assay [1] deals with T1, Androgen receptor (Homo sapiens) (UniProt P10275).
T1 sequence (whole entry): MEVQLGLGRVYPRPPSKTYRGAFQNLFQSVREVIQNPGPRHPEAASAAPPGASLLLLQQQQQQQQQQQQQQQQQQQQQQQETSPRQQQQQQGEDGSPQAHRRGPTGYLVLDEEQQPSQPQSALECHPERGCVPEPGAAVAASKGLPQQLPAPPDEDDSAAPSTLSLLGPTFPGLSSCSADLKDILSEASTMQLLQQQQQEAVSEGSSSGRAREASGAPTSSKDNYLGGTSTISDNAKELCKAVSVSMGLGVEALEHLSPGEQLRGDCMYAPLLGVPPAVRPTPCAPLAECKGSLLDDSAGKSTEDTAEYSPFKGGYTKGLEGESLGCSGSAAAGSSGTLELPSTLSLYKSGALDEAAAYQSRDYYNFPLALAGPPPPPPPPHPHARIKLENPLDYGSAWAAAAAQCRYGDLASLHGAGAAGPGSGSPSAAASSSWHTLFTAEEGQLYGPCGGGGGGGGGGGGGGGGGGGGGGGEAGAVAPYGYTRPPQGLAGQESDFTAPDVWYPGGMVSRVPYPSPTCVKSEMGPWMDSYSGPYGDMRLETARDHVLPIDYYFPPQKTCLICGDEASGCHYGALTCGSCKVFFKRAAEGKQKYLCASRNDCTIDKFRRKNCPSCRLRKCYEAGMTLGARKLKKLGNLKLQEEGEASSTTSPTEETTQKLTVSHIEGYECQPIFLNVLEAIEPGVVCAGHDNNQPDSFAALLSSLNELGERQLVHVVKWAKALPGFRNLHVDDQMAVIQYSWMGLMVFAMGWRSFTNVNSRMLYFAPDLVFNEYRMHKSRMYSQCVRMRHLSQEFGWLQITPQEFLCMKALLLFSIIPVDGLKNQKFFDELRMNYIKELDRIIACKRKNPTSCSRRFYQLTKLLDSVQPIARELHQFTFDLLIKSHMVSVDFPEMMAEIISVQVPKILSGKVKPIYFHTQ
Put plainly: Antagonist activity at androgen receptor in human VCaP cells assessed as inhibition of R1881-induced FKBP5 mRNA expression after 24 hrs by qRT-PCR analysis. Format: cell-based. In a few lines:
(§1)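 VCaP cells held 48 h in DMEM with 5% charcoal-stripped FBS, then 24 h with compound plus 0.2 nM R1881. TRIzol RNA extraction, cDNA synthesis, qRT-PCR for the target mRNA normalized to GAPDH; mean ± SD, n = 3.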

The next assay deals with VCaP. The experiment in a line: Antiproliferative activity against human VCaP cells assessed as reduction in cell viability incubated for 6 days by CCK8 assay. The class given is functional, cell-based. The note with it: 144 h. An outline of the steps: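 Cells seeded (2×10^4 per well for VCaP, 1–3×10^3 for the others) and compound added after 24 h as a 9-point, 3-fold serial dilution. Exposure 6 days, then CCK-8 for 1–4 h and absorbance at 450 nm. IC50 from curve fit, mean of at least two independent experiments run in duplicate.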

Another assay has as its target T2, Androgen receptor (Homo sapiens, UniProt P10275).
T2 sequence (P10275 whole entry): T1 sequence (whole entry)
The class given is cell-based, LNCaP.

Assay [2] addresses T1, Androgen receptor (Homo sapiens). The experiment in a line: Antagonist activity at androgen receptor in human VCaP cells assessed as inhibition of R1881-induced PSA mRNA expression after 24 hrs by qRT-PCR analysis. Format: cell-based. In a few lines: as §1
For assay [3], the system named is T3, Androgen receptor (Homo sapiens), P10275 [F877L].
T3 sequence (whole entry): T1 sequence (whole entry) with F877L
Put plainly: Antagonist activity against human AR F876L mutant expressed in human PC3 cells assessed as inhibition of 1 nM R1881-induced transactivation incubated for 24 hrs by dual luciferase reporter gene assay. The class given is cell-based. In a few lines:
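PC-3 cells in DMEM/F12 (1:1) with 5% charcoal-stripped FBS, cotransfected with 50 ng F876L AR plasmid and 50 ng AR luciferase reporter per well. 24 h post-transfection, compound plus 1 nM R1881 for 24 h. Firefly luminescence normalized to Renilla; mean ± SEM, n = 3.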

The values below come from ChEMBL document CHEMBL4346686, “Discovery and biological evaluation of novel androgen receptor antagonist for castration-resistant prostate cancer” (Eur J Med Chem, 2019).

Positions count from the first letter of the chain named.

On to `Cc1ccc(-c2c(C)noc2C)cc1Nc1ccc(C#N)c(Cl)c1`, for which the Activity result in assay [1], in assay [2] and in assay [3] was “Dose-dependent effect” throughout. In addition, the values for the IC50 in the assay on VCaP and at Androgen receptor were 700 nM and 641 nM, respectively.
